This note sets out measurements from PubChem BioAssay AID504349 (Southern Research Specialized Biocontainment Screening …, 2011).

Calls of active or inactive are those of the source. No rule for the calls is given here. Some results are limits rather than exact numbers.

Tested on in the first assay: not listed separately
Description: OD600 growth after T7 infection, EV36 – E. coli EV36 K1, powder samples, selectivity assay for bacterial capsule biogenesis inhibitors, dose response (AID 504349). The note with it: E. coli EV36 K1, T7 phage lysis, OD600 3 h; at 100 µM (top of the series). In a few lines:
(§1)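 Probe or stimulus: T7 phage infection; assay system: E. coli EV36 K1:K-12 hybrid cells; input: overnight bacterial culture diluted 1:100 into each well; measure: phage lysis inhibition from OD600; schedule: 1.5 h compound at 37 °C, 3 h after T7; compound dosing: dose series 0.39–100 µM final, 1% DMSO; technique: absorbance at 600 nm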
In the case of `COc1ccc(OC)c(-c2cc(C(=O)O)c3cc4ccccc4cc3n2)c1`, the phage lysis inhibition (viability) was 99% (inactive).

With `Cc1cc(C)c2c(=O)c(-c3cc(C(=O)O)c4cc5ccccc5cc4n3)coc2c1`, the phage lysis inhibition (viability) was 107% (inactive). The same measure, in the same setting: next, `Cc1ccc(C2c3c(oc4cc(C)c(C)cc4c3=O)C(=O)N2CCCN2CCOCC2)cc1` (stereo not given): 91.7% (inactive); `C=CCOc1ccc(C2c3c(oc4ccccc4c3=O)C(=O)N2CCCN2CCOCC2)cc1` (stereo not given): 97.4% (inactive); `O=C(O)c1cc(-c2c[nH]c3ccccc23)nc2cc3ccccc3cc12`: 101% (inactive). With `O=C(O)c1cc(-c2cccc(Cl)c2)nc2cc3ccccc3cc12`, the phage lysis inhibition (viability) was 101% (inactive).

In the next assay the test system is E. coli EV36 K1, T7 phage lysis, OD600 3 h. Described as above.
Conditions: not given
In a few lines:
as §1
On to `O=C(ONc1ccc(N=NC(=O)c2ccccc2O)cc1)c1ccccc1`, for which the IC50 was under 390 nM. Still for that read-out and setting: next, `O=C(NCc1cc([N+](=O)[O-])ccc1O)c1cccnc1Sc1ccccc1`: 4600 nM. Same read-out and setting: next, `CC1=NN2C(=N)/C(=C\c3ccc(SCc4ccco4)o3)C(=O)N=C2S1`: 1500 nM; `O=C(Nc1ccncc1)c1ccc2ncsc2c1`: under 390 nM. Same read-out and setting: as for `CCOc1ccc(-c2cc(NC(=O)c3c(F)cccc3F)c(C(=O)O)s2)cc1`, the figure is under 390 nM. As to `CC1(C(=O)O)CCC(C(=O)Nc2ccc3ccccc3c2)C1(C)C` (stereo not given), the IC50 was 8500 nM. On the same count and under the same terms, as for `COc1ccc2nc(NC(=O)c3ccc(Br)s3)sc2c1`, the figure is under 390 nM. On the same count and under the same terms, next, `O=C(COc1ccc(Cl)cc1Cl)Nc1ccc(C(=O)Nc2ccccc2C(=O)O)cc1`: 2900 nM; `O=C(NCc1cc([N+](=O)[O-])ccc1O)c1cccnc1Sc1ccccc1Cl`: 1800 nM.
